Many of the other results were omitted from the sample, so hits are more common in it than they were.
INS-1E ATP HTS: protection of INS-1E cells from cytokine death, primary screen, ATP luminescence, single point; INS-1E cytokine-induced death, 48 h; normalised: neutral wells 0, positive control 100; protection from cytokine-induced ATP loss, % at 10 µM; 20,000 compounds, 0.1% hits; AID 488910, 2010;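 active means mean replicate protection from cytokine-induced ATP loss at least 50% and at least 75% of replicates each reaching 50%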
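Assay system – rat INS-1E insulinoma cell line · Quantity – 8000 cells per well · Buffer or medium – RPMI without phenol red, 5% FBS · Schedule – 48 h co-treatment, 10 min post-lysis read · Technique – luminescent ATP assay (CellTiter-Glo)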
T cruzi HTS: inhibitors of intracellular Trypanosoma cruzi, primary screen, cell-based, plate reader, single point, set 2; intracellular Trypanosoma cruzi in host cells; activity score (inhibition), % at 5.01 µM; AID 651903, 2012; 22,000 compounds, 4.9% hits; in the data active means activity score above about 55%;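 further: parasites and compound incubated about four days before reading; 0% = median of neutral control wells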
A1 apoptosis 2: A1 inhibitors via caspase activation, primary screen, cell-based, luminescence, HTS, two replicates | AID 2465, 2010 | MEF A1-2A-BIM cells, caspase-Glo luminescence, 3 h; percent of clofoctol response, DMSO zero | caspase activation, % (test concentration not listed) | 24,000 tested, under 10 active; in the data active means caspase activation above about 5.9%
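Test system – A1-2A-BIM-expressing MEF cells · Input – 2500 cells/well · Medium – RPMI-1640 growth medium with 10% FBS · Compound dosing – 50 nL pinned compound · Timing – 3 h compound exposure at 37 °C · Technique – Caspase-Glo luminescence (DEVD substrate) · Evaluation – Caspase-3/7 activity from luminescence increase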
* hit, by the source's call; ? = inconclusive; . = no result shown.

SMILES	INS-1E ATP HTS	T cruzi HTS	A1 apoptosis 2
O=C(CCCCCCC(=O)Nc1ccccc1O)NN=C1CCCC1	6.3	-10.3	.
O=C(CCCCCCC(=O)Nc1ccccc1O)N/N=C/c1ccccc1Br	-0.2	1.2	.
O=C(NO)c1cccc(C(=O)N/N=C/c2ccccc2[N+](=O)[O-])c1	-7.2	-4.3	-4.5
O=C(N/N=C/c1ccncc1Br)c1ccccc1O	-36.5	0.6	-11.2
Cn1cc(/C=N/NC(=O)CCCCCC(=O)NO)c2ccccc21	.	.	-0.5
O=C(CCCCCC(=O)N/N=C/c1ccoc1)NO	.	.	0.1
O=C(N/N=C/c1cccnc1Cl)c1ccccn1	-0.3	-7.8	-6.8
C[C@@H]1CN([C@@H](C)CO)C(=O)c2cc(NC(=O)Nc3ccc(C(F)(F)F)cc3)ccc2O[C@@H]1CN(C)C(=O)Nc1ccc(C(F)(F)F)cc1	-50.2	?	-1.1
COc1ccc(S(=O)(=O)Nc2ccc3c(c2)CC(=O)N([C@@H](C)CO)C[C@@H](C)[C@@H](CN(C)S(=O)(=O)c2ccc(F)cc2)O3)cc1	-8.0	63.5*	.
C[C@H](CO)N1C[C@H](C)[C@H](CN(C)Cc2ccc(Cl)c(Cl)c2)Oc2ccc(NC(=O)Nc3ccc(C(F)(F)F)cc3)cc2CC1=O	-8.7	63.2*	.
COc1cccc(S(=O)(=O)N(C)C[C@@H]2Oc3ncc(-c4cc5ccccc5o4)cc3C(=O)N([C@H](C)CO)C[C@@H]2C)c1	.	53.2	.
C[C@@H]1CN([C@H](C)CO)C(=O)Cc2cc(NC(=O)Nc3ccc(F)cc3)ccc2O[C@@H]1CN(C)Cc1ccc(C(=O)Nc2ccccc2N)cc1	-15.4	59.5*	0.1
C[C@H]1CN([C@@H](C)CO)C(=O)c2cccc(NC(=O)NC3CCCCC3)c2O[C@@H]1CN(C)C(=O)Nc1ccc(C(F)(F)F)cc1	-34.4	28.8	0.3
C[C@H]1CN([C@@H](C)CO)C(=O)Cc2cc(NC(=O)Nc3ccccc3)ccc2O[C@H]1CN(C)Cc1ccc2c(c1)OCO2	2.9	2.1	.
C[C@@H]1CN([C@@H](C)CO)C(=O)c2cc(NS(=O)(=O)c3ccc(Cl)cc3)ccc2O[C@@H](C)CCCCO[C@@H]1CN(C)Cc1ccc(C(F)(F)F)cc1	.	.	0.6
COc1ccc(Br)cc1/C=N/NC(=O)CCCCCC(=O)Nc1ccccc1O	-4.9	10.6	-0.2
NC(=O)COc1ccc(/C=N/NC(=O)CCCCCCC(=O)NO)cc1	.	.	-0.1
C[C@@H]1CN([C@H](C)CO)C(=O)c2cccc(NS(=O)(=O)c3cccs3)c2O[C@@H]1CN(C)C(=O)Nc1ccc(C(F)(F)F)cc1	-34.8	71.2*	0.9
C[C@@H]1CN([C@H](C)CO)C(=O)c2cc(NS(=O)(=O)c3cccs3)ccc2O[C@@H]1CN(C)Cc1ccc(C(=O)Nc2ccccc2N)cc1	29.5	63.5*	.
C[C@H](CO)N1C[C@H](C)[C@H](CN(C)Cc2ccc(F)cc2)Oc2ncc(-c3cc4ccccc4o3)cc2C1=O	.	78.3*	-0.5
C[C@@H]1C=C(C(=O)Nc2ccccc2)O[C@H](OCCCCO)C1	.	.	-0.4
C[C@H]1CN([C@@H](C)CO)C(=O)c2cccc(NC(=O)Nc3cccc4ccccc34)c2O[C@@H]1CN(C)C(=O)Nc1ccc(F)cc1	-5.1	21.7	0.7
C[C@H]1CN([C@@H](C)CO)C(=O)c2cccc(NC(=O)c3nc4ccccc4s3)c2O[C@@H]1CN(C)Cc1ccc(C(F)(F)F)cc1	-18.9	63.6*	.
C[C@H]1CN([C@@H](C)CO)C(=O)c2cccc(NC(=O)Nc3cccc4ccccc34)c2O[C@@H]1CN(C)S(=O)(=O)c1cn(C)cn1	-0.1	27.9	1.6
O=C(O)CCCCCCC(=O)N/N=C/c1cc(Br)cc(Br)c1O	29.3	-9.0	0.9
C[C@@H]1CCCCO[C@@H](CN(C)C(=O)C2CCCCC2)[C@H](C)CN([C@@H](C)CO)C(=O)c2cc(NC(=O)CCCN(C)C)ccc2O1	.	.	2.4
O=C(CCCCCCC(=O)Nc1ccccc1O)N/N=C/c1ccc(-c2ccccc2)cc1	9.1	34.4	-1.1
C[C@@H]1CCCCO[C@@H](CN(C)C(=O)Nc2ccc(C(F)(F)F)cc2)[C@@H](C)CN([C@H](C)CO)C(=O)c2cc(NC(=O)Nc3ccc(F)cc3)ccc2O1	-14.2	70.7*	-1.1
